Reference: ChEMBL document CHEMBL4673205, “Structure-Based Design of a Covalent Inhibitor of the SET Domain-Containing Protein 8 (SETD8) Lysine Methyltransferase” (J Med Chem, 2016)
Activity calls are given as the source filed them. The rule behind the calls is not given here.

Key:
[1] = Permeability of compound; format: ADME; conditions: not told; read-out: permeability
[2] = Efflux ratio of compound; format: ADME; conditions: not told
[3] = target: T1, N-lysine methyltransferase KMT5A (Homo sapiens) (UniProt Q9NQR1); test: Inhibition of SETD8 in human HeLa cells assessed as reduction in monomethylation of H4K20 up to 10 uM; format: cell-based; conditions: dose microM <=10
T1 sequence (whole entry): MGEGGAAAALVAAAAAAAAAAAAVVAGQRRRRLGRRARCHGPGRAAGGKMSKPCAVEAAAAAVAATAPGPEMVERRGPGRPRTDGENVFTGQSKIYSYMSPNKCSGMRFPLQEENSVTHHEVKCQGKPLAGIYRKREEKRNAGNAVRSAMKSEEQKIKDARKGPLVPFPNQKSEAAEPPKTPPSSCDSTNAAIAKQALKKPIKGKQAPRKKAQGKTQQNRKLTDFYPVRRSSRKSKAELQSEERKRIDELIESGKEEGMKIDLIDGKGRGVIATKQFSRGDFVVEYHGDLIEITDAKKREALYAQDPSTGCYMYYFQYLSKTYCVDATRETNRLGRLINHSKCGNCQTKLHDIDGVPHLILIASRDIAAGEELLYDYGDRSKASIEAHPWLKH

[4] = target: N-lysine methyltransferase SMYD2 (Homo sapiens) (UniProt Q9NRG4); test: Binding affinity to SMYD2 (unknown origin) by mass-spectrometric analysis
[5] = target: T2, Histone-lysine N-methyltransferase SMYD3 (Homo sapiens) (UniProt Q9H7B4); test: Binding affinity to SMYD3 (unknown origin) by mass-spectrometric analysis
T2 sequence (whole entry): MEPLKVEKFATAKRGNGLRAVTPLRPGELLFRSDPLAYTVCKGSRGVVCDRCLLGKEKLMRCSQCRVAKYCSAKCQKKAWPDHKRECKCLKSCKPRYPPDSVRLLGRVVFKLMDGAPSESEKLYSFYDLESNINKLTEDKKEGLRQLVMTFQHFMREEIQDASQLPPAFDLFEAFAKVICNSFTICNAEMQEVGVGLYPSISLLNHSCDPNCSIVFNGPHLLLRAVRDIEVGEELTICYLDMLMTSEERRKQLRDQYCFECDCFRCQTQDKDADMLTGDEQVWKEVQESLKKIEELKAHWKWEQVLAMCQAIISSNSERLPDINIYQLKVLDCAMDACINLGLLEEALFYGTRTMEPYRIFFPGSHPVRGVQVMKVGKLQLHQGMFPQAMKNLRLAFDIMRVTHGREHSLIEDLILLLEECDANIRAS

[6] = target: Histone-lysine N-methyltransferase EZH2 (Homo sapiens) (UniProt Q15910); test: Binding affinity to PRC2 (unknown origin) by mass-spectrometric analysis
[7] = target: T1, N-lysine methyltransferase KMT5A (Homo sapiens); test: Binding affinity to wild type SETD8 catalytic domain (unknown origin) (234 to 380 residues) expressed in Escherichia coli assessed as covalent adduct formation at 20 to 200 uM incubated for 3 hrs in presence of GSH by LC-MSD-TOF analysis; conditions: dose 20-200 µM
Homo sapiens [8] = organism: Homo sapiens; test: Binding affinity to human recombinant N-terminal His-tagged SETD8 C343S mutant (234 to 380 residues) expressed in Escherichia coli assessed as covalent adduct formation at 20 to 200 uM incubated for 3 hrs by LC-MSD-TOF analysis; conditions: dose 20-200 µM
[9] = target: T1, N-lysine methyltransferase KMT5A (Homo sapiens); test: Binding affinity to wild type SETD8 catalytic domain (unknown origin) (234 to 380 residues) expressed in Escherichia coli assessed as covalent adduct formation at 20 to 200 uM incubated for 3 hrs by LC-MSD-TOF analysis; conditions: dose 20-200 µM
[10] = target: T3, N-lysine methyltransferase KMT5A (Homo sapiens, UniProt Q9NQR1); test: Inhibition of recombinant SETD8 catalytic domain (unknown origin) (232 to 393 residues) expressed in Escherichia coli assessed as reduction in incorporation of [3H]-labeled methyl group into biotinylated H4 (1 to 24) peptide measured after 5 hrs using [3H-SAM] by scintillation proximity assay
T3 sequence (Q9NQR1 whole entry): T1 sequence (whole entry)
Outline: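 SETD8 catalytic domain (residues 232–393) was expressed in E. coli and purified. Compound was preincubated with the enzyme for a set time (1 h or 5 h) before a scintillation proximity methylation assay. IC50 was taken from a fitted concentration–response curve.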

[11] = target: T3, N-lysine methyltransferase KMT5A; test: Inhibition of recombinant SETD8 catalytic domain (unknown origin) (232 to 393 residues) expressed in Escherichia coli assessed as reduction in incorporation of [3H]-labeled methyl group into biotinylated H4 (1 to 24) peptide measured after 1 hr using [3H-SAM] by scintillation proximity assay
Homo sapiens [12] = organism: Homo sapiens; test: Binding affinity to human recombinant N-terminal His-tagged SETD8 C311S mutant (234 to 380 residues) expressed in Escherichia coli assessed as covalent adduct formation at 20 to 200 uM incubated for 3 hrs by LC-MSD-TOF analysis; conditions: dose 20-200 µM
[13] = target: T1, N-lysine methyltransferase KMT5A (Homo sapiens); test: (§1) Inhibition of wild type SETD8 catalytic domain (unknown origin) (234 to 380 residues) expressed in Escherichia coli assessed as compound-adduct monomer formation by measuring residual activity at 20 to 200 uM using varying levels of biotinylated H4 (1 to 24) peptide substrate measured after 1 hr in presence of [3H-SAM] by scintillation counting assay; conditions: dose 20-200 µM
Outline: (§2)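 The adduct was purified by gel filtration, giving monomer and dimer fractions that interconvert after a short time. Each fraction was tested in the enzymatic assay, and residual activity was expressed relative to wild-type SETD8.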

[14] = target: T1, N-lysine methyltransferase KMT5A (Homo sapiens); test: as §1, with “dimer” for “monomer”; conditions: dose 20-200 µM; outline: as §2

Chain of N-lysine methyltransferase SMYD2 (Homo sapiens) (Q9NRG4 whole entry): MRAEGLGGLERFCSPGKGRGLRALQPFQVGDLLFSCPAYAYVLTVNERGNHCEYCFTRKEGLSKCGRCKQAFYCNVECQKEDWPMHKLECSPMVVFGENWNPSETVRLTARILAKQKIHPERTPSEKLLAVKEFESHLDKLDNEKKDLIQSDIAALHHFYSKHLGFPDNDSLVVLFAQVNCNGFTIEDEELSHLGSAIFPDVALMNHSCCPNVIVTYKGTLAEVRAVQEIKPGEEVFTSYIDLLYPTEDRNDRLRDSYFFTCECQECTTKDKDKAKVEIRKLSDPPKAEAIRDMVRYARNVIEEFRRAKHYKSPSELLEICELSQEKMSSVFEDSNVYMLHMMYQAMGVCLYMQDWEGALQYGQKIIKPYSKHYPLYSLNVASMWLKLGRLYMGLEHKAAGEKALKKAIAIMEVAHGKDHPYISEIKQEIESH
Chain of Histone-lysine N-methyltransferase EZH2 (Homo sapiens) (Q15910 whole entry, looked up, the tested form may be a part): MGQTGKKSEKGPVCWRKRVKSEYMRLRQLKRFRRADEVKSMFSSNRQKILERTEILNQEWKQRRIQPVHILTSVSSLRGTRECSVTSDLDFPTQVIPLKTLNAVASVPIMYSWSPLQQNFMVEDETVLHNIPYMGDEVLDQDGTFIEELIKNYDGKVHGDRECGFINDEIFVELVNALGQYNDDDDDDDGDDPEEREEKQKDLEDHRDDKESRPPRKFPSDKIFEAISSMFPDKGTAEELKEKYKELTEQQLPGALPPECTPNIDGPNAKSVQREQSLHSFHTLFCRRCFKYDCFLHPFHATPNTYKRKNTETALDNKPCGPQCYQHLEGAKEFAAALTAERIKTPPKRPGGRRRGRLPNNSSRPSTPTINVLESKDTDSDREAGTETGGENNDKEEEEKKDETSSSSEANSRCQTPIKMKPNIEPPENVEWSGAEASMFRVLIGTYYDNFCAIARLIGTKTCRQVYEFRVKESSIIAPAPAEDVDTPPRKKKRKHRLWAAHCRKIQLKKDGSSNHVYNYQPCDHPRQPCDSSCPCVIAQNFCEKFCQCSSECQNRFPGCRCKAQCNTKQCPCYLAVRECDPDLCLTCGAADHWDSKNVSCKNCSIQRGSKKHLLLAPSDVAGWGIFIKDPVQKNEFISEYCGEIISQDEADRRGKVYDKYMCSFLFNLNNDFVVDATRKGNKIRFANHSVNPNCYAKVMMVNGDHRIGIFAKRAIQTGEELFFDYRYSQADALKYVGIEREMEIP

Structure (SMILES)	Papp [1] [×10⁻⁶ cm/s]	efflux ratio [2]	inhibition [3]	Activity [4]	Activity [5]	Activity [6]	Activity [7]	Activity (Homo sapiens [8])	Activity [9]	IC50 [10] [µM]	IC50 [11] [µM]	Activity (Homo sapiens [12])	Activity [13] [%]	Activity [14] [%]
C=CC(=O)NCCCNc1nc(N2CCCC2)nc2cc(OC)c(OC)cc12	0.44	137	inactive	inactive	inactive	inactive	Active	Active	Active	0.804	6.9	inactive	10	10
C=CC(=O)NCCCN(C)c1nc(N2CCCC2)nc2cc(OC)c(OC)cc12									inactive		> 200			
